Reference: ChEMBL document CHEMBL1125218, “Substituted 2-(aminomethyl)piperidines: a novel class of selective protein kinase C inhibitors” (J Med Chem, 1991)
pIC50, pKi: −log10 of the molar value.

What was measured:
[1] = molecular target: cAMP-dependent protein kinase catalytic subunit alpha (Rattus norvegicus) (UniProt P27791); experiment: In vitro inhibition of cAMP-dependent kinase Protein kinase A isolated from rat brain by 100 uM.
Outline: (§1)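 PKA catalytic subunit at 4 ng/mL in 20 mM Tris with 10 μM histone, 100 μM dibutyryl-cAMP and 100 μM [³²P]ATP. Percent inhibition measured at 100 μM test compound.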

[2] = molecular target: T1, Protein kinase C, PKC; classical (Rattus norvegicus, UniProt P05696+P68403+P63319); experiment: In vitro inhibition of [32P] incorporation into histones by rat brain partially purified Protein kinase C in the presence of PMA, [Ca2+] and phosphatidylserine.
Outline: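 Partially purified rat brain PKC activated by PMA, Ca²⁺ and phosphatidylserine. Read-out is inhibition of ³²P incorporation into histones. Some values are extrapolated.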

[3] = molecular target: T2, Protein kinase C alpha type (Rattus norvegicus, UniProt P05696); experiment: Inhibition of [3H]-phorbol dibutyrate binding to Protein kinase C alpha
[4] = molecular target: T2, Protein kinase C alpha type; experiment: Effect of Phosphatidylserine on inhibition of Protein kinase C alpha
[5] = molecular target: cAMP-dependent protein kinase catalytic subunit alpha (Rattus norvegicus) (UniProt P27791); experiment: (§2) Inhibition of cAMP-dependent kinase PKA(Protein kinase A) catalytic subunit at 100 uM; outline: as §1
[6] = molecular target: T1, Protein kinase C, PKC; classical; experiment: Inhibition of PMA and [Ca2+] induced 32P incorporation into histones by partially purified rat brain Protein kinase C
Outline: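 Partially purified rat brain PKC activated by PMA, Ca²⁺ and phosphatidylserine. Read-out is inhibition of ³²P incorporation into histones. IC50 taken from concentration-inhibition curves run up to 100 μM inhibitor. Some values are extrapolated.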

[7] = molecular target: cAMP-dependent protein kinase catalytic subunit alpha (Rattus norvegicus, UniProt P27791); experiment: as §2
[8] = molecular target: cAMP-dependent protein kinase catalytic subunit alpha (Rattus norvegicus) (UniProt P27791); experiment: Inhibition of cAMP-dependent kinase PKA (Protein kinase A) catalytic subunit at 100 uM; outline: as §1

SMILES | inhibition [1] | IC50 [2] | other results
CCCCCCCCCCCCCCCC(=O)N1CCCCC1CNC(=O)[C@@H](N)CCCCN (some centres not stated) | 0% | 45 µM | –
CCCCCCCCC(=O)N1CCCCC1CNC(=O)[C@@H](N)CCCCN (some centres not stated) | 0% | – | –
CCCCCCCCCCCCC(=O)N1CCCCC1CNC(=O)[C@@H](N)CCCCN (some centres not stated) | 0% | 20 µM | pIC50 [3]: 4.64; pKi [4]: 4.92
CCCCCCCCCCCCC(=O)N1CCCCC1CNC(=O)[C@@H](N)CCC(=O)OCc1ccccc1 (some centres not stated) | 0% | 92 µM | –
CCCCCCCCCCCCCC(=O)N1CCCCC1CNC(=O)[C@@H](N)CCCCN (some centres not stated) | 0% | 48 µM | –
CCCCCCCCCCCCC(=O)N1CCCCC1CNC(=O)[C@@H](N)CC(C)C (some centres not stated) | – | – | inhibition [5]: 0%; IC50 [6]: 154 µM
CCCCCCCCCCCCC/C=C/[C@@H](O)[C@@H](N)CO [SPHINGOSINE] | – | 57 µM | pIC50 [7]: 4.01
CCCCCCCCCCCCC(=O)N1CCCCC1CNC(=O)[C@@H](N)CCCN=C(N)N (some centres not stated) | 0% | 72 µM | –
CCCCCCCCCCCCC(=O)N1CCCCC1CNC(=O)CN (configuration not stated) | 0% | 51 µM | –
CCCCCCCCCCCCC(=O)N1CCCCC1CNC(=O)[C@@H](N)CCC(=O)O (some centres not stated) | 0% | – | –
CCCCCCCCCCCCC(=O)N1CCCCC1CNC(=O)[C@H](C)N (some centres not stated) | 0% | 52 µM | –
CCCCCCCCCCCCCC(=O)N1CCCCC1CN (configuration not stated) | – | – | inhibition [8]: 46%; IC50 [6]: 36 µM
CCCCCCCCCCC(=O)N1CCCCC1CNC(=O)[C@@H](N)CCCCN (some centres not stated) | 0% | 299 µM | –
CCCCCCC(=O)N1CCCCC1CNC(=O)[C@@H](N)CCCCN (some centres not stated) | 0% | – | –
CCCCCCCCCCCCCCCCC(=O)N1CCCCC1CNC(=O)[C@@H](N)CCCCN (some centres not stated) | 0% | 46 µM | –
CCCCCCCCCCCCC(=O)N1CCCCC1CNC(=O)[C@@H](N)Cc1ncc[nH]1 (some centres not stated) | 0% | 60 µM | –
CCCCCCCCCCCCCCC(=O)N1CCCCC1CNC(=O)[C@@H](N)CCCCN (some centres not stated) | – | – | inhibition [5]: 0%; IC50 [6]: 38 µM
CCCCCCCCCCCCC(=O)N1CCCCC1CNC(=O)[C@@H](N)CCC(N)=O (some centres not stated) | 0% | 72 µM | –
CCCCCCCCCCCC(=O)N1CCCCC1CNC(=O)[C@@H](N)CCCCN (some centres not stated) | 0% | 102 µM | –
CCCCCCCCCCCCC(=O)N1CCCCC1CNC(=O)[C@@H](N)CO (some centres not stated) | 0% | 45 µM | –
CCCCCCCCCCCCC(=O)N1CCCCC1CNC(=O)[C@@H](N)CCSC (some centres not stated) | 0% | 159 µM | –
CCCCCCCCCCCCCCCCCC(=O)N1CCCCC1CNC(=O)[C@@H](N)CCCCN (some centres not stated) | 38% | 36 µM | –
CCCCCCCCCCCCC(=O)N1CCCCC1CNC(=O)[C@H](N)CCCCN (some centres not stated) | 0% | 34 µM | –
CCCCCCCCCCCCC(=O)N1CCCCC1CNC(=O)[C@@H](N)CCCN (some centres not stated) | 0% | 23 µM | –
